This is a sample that favours compounds with a hit; in the whole collection about 9.3% have one here.
E coli WT exp = growth inhibitors of E. coli BW25113 wild type; OD600 absorbance; growth inhibition, % at 100 µM; hit rate 0.15% among 98,000;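 active = growth inhibition above about 50% at one test dose, limit read from the data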;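 note: growth measured after 20 h incubation at 37 °C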
PostGolgi ctrl = inhibits growth of the yeast control strain. efflux-deficient yeast background strain, growth absorbance A615, 16 h. inhibition, % at 10 µM. hit rate 5% among 98,000. AID 738
D1 mod = D1 dopamine receptor (human) allosteric modulation | P21728 | HEK293 D1, CRE-luciferase, dopamine EC30 potentiation; actives deviate in either direction | B-score at 10 µM | hit rate 5.9% among 58,000;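 active = luminescence count or its row- and column-corrected plate score outside the 99.7% band of the plate's sample wells, on either side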
Target sequence (P21728 whole entry, looked up): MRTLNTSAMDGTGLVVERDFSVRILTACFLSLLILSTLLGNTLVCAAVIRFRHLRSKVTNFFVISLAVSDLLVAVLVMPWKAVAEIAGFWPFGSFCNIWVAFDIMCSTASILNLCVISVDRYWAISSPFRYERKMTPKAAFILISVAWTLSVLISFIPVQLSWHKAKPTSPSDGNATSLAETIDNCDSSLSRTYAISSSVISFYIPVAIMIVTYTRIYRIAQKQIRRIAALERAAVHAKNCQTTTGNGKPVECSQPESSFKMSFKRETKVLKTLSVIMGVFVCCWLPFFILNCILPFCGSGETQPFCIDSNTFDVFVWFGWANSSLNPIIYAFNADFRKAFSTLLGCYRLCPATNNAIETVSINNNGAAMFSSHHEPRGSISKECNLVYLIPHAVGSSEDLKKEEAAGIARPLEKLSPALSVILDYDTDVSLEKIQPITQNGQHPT
PostGolgi yeast = growth inhibition of a yeast mutant, post-Golgi transport screen. hit rate 0.9% among 98,000. AID 739. inhibition, % at 10 µM. post-Golgi transport phenotypic cell assay;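 note: yeast cells grown in 1536-well plates; yeast grown about 18 h at 30C before absorbance read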
DAT uptake mod = modulates human dopamine transporter uptake under cocaine. B-score at 10 µM. LLC-PK1 hDAT cells, [14C]-dopamine uptake with cocaine IC80; actives deviate in either direction. Q01959. hit rate 1.3% among 110,000. AID 449768;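 active = Z score or B-score, a plate-position-corrected score, falls beyond the plate's 99.7% confidence bounds, in either direction; inactive = both scores lie inside the 99.7% bounds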
tolC growth inh = blocks growth of E. coli BW25113 tolC mutant. OD615. growth inhibition, % at 10 µM (by protocol). hit rate 2.2% among 65,000. AID 573;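 active = growth inhibition at or above a cutoff equal to the mean over every tested compound plus 3 SD, cut at about 60% in these data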;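 note: growth measured after 20 h incubation at 37 °C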
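test system = E. coli BW25113 ΔtolC::kan bacteria | medium = LB with kanamycin 50 µg/mL | signal = OD at 615 nm | schedule = 37 °C, 20 h exposure | evaluation = % inhibition of E. coli growth | compound dosing = one dose of 10 µM final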
D1 PAM confirm = confirmation of human D1 dopamine receptor allosteric modulators; shares compounds with D1 mod; HEK293 D1 CRE-luciferase, dopamine EC30 potentiation; active compounds read high; luminescence at 10 µM; hit rate 88% among 2,200;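 active = luminescence in either of two replicates above the same-plate mean plus 3 SD of the low-dose dopamine control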
D1 no dopamine = activates D1 CRE-luciferase signal without dopamine present | AID 646 | HEK293 D1 CRE-luciferase, luminescence, no dopamine; active compounds read high | luminescence at 10 µM | shares compounds with D1 mod | hit rate 0.8% among 1,900; in the data active = luminescence above about 3900
Isoprot counter = alters isoproterenol CRE-luciferase response in HEK293 cells | shares compounds with D1 mod | AID 647 | HEK293 D1 CRE-luciferase, isoproterenol EC30 counter-screen | calls only at 10 µM | hit rate 63% among 2,200;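 active = luminescence in either replicate above plate mean of wells with a partly effective reference agonist dose plus 3 SD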;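 note: isoproterenol raises cAMP through native beta-adrenoceptor Gs so signal bypasses D1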
Hits are given with their value; n = inactive; x = not tested or not shown; + = active, no number. Cut-off read from the data, not from the text of the source, unless noted: active = inhibition above about 30%; inactive = the rest.

SMILES | E coli WT exp | PostGolgi ctrl | D1 mod | PostGolgi yeast | DAT uptake mod | tolC growth inh | D1 PAM confirm | D1 no dopamine | Isoprot counter
O=C(NCc1ccco1)C1CCCN(S(=O)(=O)c2cccc3cccnc23)C1 (stereo not drawn) | n | n | n | n | n | n | x | x | x
CNC(=O)N(C1=NCC(C)(C)S1)c1ccc(F)c(Cl)c1 | n | n | 11 | n | n | n | 25560 | n | +
Cc1cccc(OCCCC(=O)Nc2ccc(N3CCOCC3)cc2)c1 | n | n | n | n | n | n | x | x | x
CCOC(=O)C(O)(CCC(O)(C(=O)OCC)C(=O)OCC)C(=O)OCC | n | n | 5 | n | n | n | 6712 | n | n
CCc1ccc2nc(SCC(=O)N(CC)CC)c(C#N)cc2c1 | n | n | 3.1 | n | n | n | 8128 | n | +
CCOC(=O)CC1=CC(C)(CC(=O)OCC)C(C#N)(C#N)C(N)=C1C#N (stereo not drawn) | n | n | n | n | n | n | x | x | x
CCOc1ccc(/C(O)=C2/C(=O)C(=O)N(CC3CCCO3)C2c2ccco2)cc1 (stereo not drawn) | x | x | x | x | n | x | x | x | x
Cc1ccc(C(=O)N2CCCC(c3nc4c(nnn4Cc4ccccc4)c(=O)[nH]3)C2)cc1 (stereo not drawn) | n | n | 3.44 | n | n | n | 9432 | x | +
Brc1ccccc1OCCCN1CCOCC1 | n | n | n | n | n | n | x | x | x
Cn1cnc2c1c(=O)n(CC(O)CO)c(=O)n2C (stereo not drawn) | n | n | n | n | n | n | x | x | x
CC(C)CCNC(=O)C(c1cccnc1)N(Cc1ccccc1)C(=O)Cn1nnc2ccccc21 (stereo not drawn) | x | x | x | x | n | x | x | x | x
CCOC(=O)C1=C(c2ccccc2)N2CCS(=O)(=O)N=C2S1 | n | n | 7.1 | n | n | n | 9940 | n | n
COc1cc(CCN2C(=O)c3cccc4cccc(c34)C2=O)c(S(=O)(=O)NCCCO)cc1OC | n | n | x | n | n | x | x | x | x
COC(=O)c1ccccc1NC(=O)c1ccco1 | n | n | 4.37 | n | n | n | 11880 | n | +
O=C(Cc1cccs1)Nc1nc2c(s1)CCCC2 | n | n | n | 35 | n | n | x | x | x
N#Cc1c2n(c3c(=O)n(Cc4ccc(Cl)cc4)cnc13)CCCC2 | n | n | 2.64 | n | n | n | 10052 | n | +
COC(=O)C1=C(C(=O)OC)[C@@H]2N(C)c3ccccc3[C@@]23C[C@@H](CO)N(C(=O)NCCBr)C3=N1 | x | x | x | x | n | x | x | x | x
CCOC(=O)C1=C(c2ccccc2)N(C)C(=O)NC1c1ccc(O)c(OC)c1 (stereo not drawn) | n | 31 | n | n | n | n | x | x | x
Cc1ccnc(NC(=O)CCC(=O)N(CC(=O)NCc2ccccc2)c2ccc3c(c2)OCO3)c1 | x | x | x | x | n | x | x | x | x
CCCc1cc(=O)[nH]c(SCC(=O)NC(=O)OCC)n1 | n | n | n | n | n | n | x | x | x
CCOC(=O)c1c(NC(=O)OC)sc(C(=O)N(C)C)c1C | n | n | 4.1 | n | n | n | 13484 | n | +
CCSc1ncnc2c1oc1ccccc12 | n | n | 12 | n | n | x | 11660 | n | +
CCCCCCCCSc1nnc(-c2ccc(OC)cc2)o1 | n | n | x | n | n | x | x | x | x
CCOc1ccc(CCNC(=O)CCN2C(=O)COc3ccccc32)cc1OCC | n | n | 2.7 | n | n | n | 9680 | n | +
CN=C1c2ccccc2CN1c1cccc(C(=O)OC)c1 | n | n | 13 | n | n | n | 19796 | n | +
Fc1ccc(-c2cc3nc(-c4ccccc4)cc(N4CCN(CCN5CCOCC5)CC4)n3n2)cc1 | n | n | n | n | n | n | x | x | x
CCCCCSc1nnc2c(n1)OC(c1cccn1C)N(C(C)=O)c1ccccc1-2 (stereo not drawn) | n | n | 2.69 | n | n | n | n | n | n
c1ccc(OCCCCn2cnc3ccccc32)cc1 | n | n | n | n | n | n | x | x | x
CN(C)C(=O)CSc1nc(SCC(=O)N(C)C)n(-c2ccccc2)n1 | n | n | n | n | n | n | x | x | x
